Laboratory results published in PMC8103725 (FASEB BioAdvances, 2021).
pIC50: −log10 of the molar value.

Tests used:
[1] = target: HEG1–KRIT1 interaction (EGFP‐KRIT1 FERM domain binding to HEG1 cytoplasmic tail on beads) (Homo sapiens, UniProt O00522); test: Flow cytometry bead assay for the HEG1–KRIT1 FERM domain interaction; conditions: for inhibition of the HEG1–KRIT1 interaction: result in words
hCMEC/D3 cells [2] = test: Propidium iodide staining, cell viability; type: cell-based, human; conditions: 50 μM, 24 h, vs vehicle
Method in brief: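 hCMEC/D3 cells were treated with test compound or the same DMSO concentration, then resuspended in PBS with 1% BSA and stained with propidium iodide. Samples were analysed by flow cytometry, counting PI‑positive cells as dead. Results are percentage viable cells ± SEM, n=3, one‑way ANOVA.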

hCMEC/D3 cells [3] = test: Western blot of pAkt‐S473 and total Akt in hCMEC/D3 cells; type: cell-based, human; conditions: for effect on Akt phosphorylation induced by HKi2: with HKi2 50 μM, MK‐2206 20 μM, LY294002 10 μM
Method in brief: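 hCMEC/D3 cells were treated with 50 μM test compound or DMSO and washed twice in ice‑cold HBSS. They were lysed in RIPA (50 mM Tris pH 7.5, 150 mM NaCl, 1% NP‑40, 0.5% deoxycholate, 0.1% SDS, 2 mM EDTA, 50 mM NaF) with protease/phosphatase inhibitors and 1 mM Na3VO4. Lysates were spun at 20,000xg for 15 min at 4°C, resolved on 4–12% gels, and immunoblotted for phospho‑Akt Ser473 (1:250) and total Akt. Data are mean ± SEM.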

[4] = system: PARD3 binding to HEG1 cytoplasmic tail; test: PARD3 pulldown assay with HEG1 matrix; set-up: species or system human; conditions: HUVEC lysates, 35 μM compound
Method in brief: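 Clarified lysate (600 μg) was rotated overnight at 4°C with 20 μL neutravidin agarose carrying HEG1 wild‑type (1274–1381) or ΔYF (1274–1379) tail. Incubations contained DMSO, 35 μM test compound or 35 μM 2‑hydroxy‑1‑naphthoic acid. After three washes, bound PARD3 was detected by SDS–PAGE immunoblot with rabbit polyclonal anti‑PARD3.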

hCMEC/D3 cells [5] = test: qPCR of KLF4 and KLF2 mRNA in hCMEC/D3 cells; type: cell-based, human; conditions: 50 μM, 4 h
Method in brief: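 Test compound came from a 10 mM DMSO stock, rotated 30 min at RT before use. hCMEC/D3 cells (passages 30–37, collagen‑coated, EGM‑2 MV, 37°C/5% CO2) were treated at the indicated doses (12 h dose–response) or over a time course, versus DMSO. RNA was extracted with TRIzol, and 1 µg was reverse‑transcribed with SuperScript III. qPCR used actin normalization and 2−ΔΔCT. Results are relative to vehicle ± SEM: n=3 t test, or n=4 one‑way ANOVA.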

[6] = system: klf2a expression in arterial and venous endothelium; test: Zebrafish klf2a reporter Tg; type: in vivo; conditions: 4 μM, 4 h from 26 hpf
Method in brief: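 Tg(klf2a:H2B‑EGFP);Tg(kdrl:mCherry) embryos were exposed to test compound dissolved in fish egg water. At 30 hpf they were paralysed with tricaine and imaged by confocal microscopy. Nuclear EGFP intensity in vasculature was measured on nuclei outlined through Z, seven nuclei per embryo. Each experiment used two treated and two control embryos; two independent experiments were analysed.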

HUVEC = test: Genome‐wide RNA sequencing of HUVEC; type: cell-based, human; conditions: same conditions as HKi2, vs vehicle; data not shown
Method in brief: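 HUVEC (passages 4–7) were grown on fibronectin in complete EGM‑2 at 37°C, 5% CO2, then given 75 μM test compound or DMSO for 24 h. Only RNA with RIN >8 was used; 400 ng went into TruSeq stranded mRNA libraries. Libraries were sequenced on HiSeq2500 (SR100, 30 million reads), mapped to GRCh release 96 with Hisat2, and analysed for differential expression with EdgeR.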

[7] = Aqueous solubility in assay buffer; type: physicochemical; conditions: assay buffer conditions

Sequence of HEG1–KRIT1 interaction (EGFP‐KRIT1 FERM domain binding to HEG1 cytoplasmic tail on beads) (O00522 417-736): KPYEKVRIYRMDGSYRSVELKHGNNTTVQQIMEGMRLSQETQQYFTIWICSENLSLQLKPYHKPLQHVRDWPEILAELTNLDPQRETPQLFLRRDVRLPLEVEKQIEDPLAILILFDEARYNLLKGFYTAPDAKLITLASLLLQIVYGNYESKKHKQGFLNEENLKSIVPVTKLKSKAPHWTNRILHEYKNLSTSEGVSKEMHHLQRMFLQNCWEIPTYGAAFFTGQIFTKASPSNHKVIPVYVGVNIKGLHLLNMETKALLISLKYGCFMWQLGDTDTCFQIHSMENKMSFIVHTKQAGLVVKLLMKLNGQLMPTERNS

In the case of `O=Cc1cc(-c2ccccc2)ccc1O` [Compound 6], the “inhibition of the HEG1–KRIT1 interaction” value [1] was “moderate inhibition activity”.

With `O=Cc1nccc2ccccc12` [Compound 8] the “inhibition of the HEG1–KRIT1 interaction” value [1] was “no inhibition”.

For `O=C(O)c1c(O)ccc2ccccc12` [Compound 9, 2‐hydroxy‐1‐naphthoic acid], the cell viability (hCMEC/D3 cells [2]) was “no statistical difference”, the “inhibition of the HEG1–KRIT1 interaction” value [1] was “does not block KRIT1 binding to HEG1” and the “Akt phosphorylation (pAkt‐S473)” value (hCMEC/D3 cells [3]; 50 μM, 4 h) was “did not elevate Akt activity”. The “PARD3 binding to HEG1” value [4] was “no effects”, the “KLF2 mRNA levels” value (hCMEC/D3 cells [5]) was “did not elevate” and the “KLF4 mRNA levels” value (hCMEC/D3 cells [5]) was “did not elevate”. The “nuclear EGFP (klf2a reporter) in arterial and venous endothelium” value [6] was “no effects” and the “effects on HUVECs gene expression by RNA‐Seq” value (HUVEC) was “no significant effects”.

In the case of `CC(NC(=O)c1ccccc1/N=C/c1c(O)ccc2ccccc12)c1ccccc1` (centres unmarked) [HKi1, Sirtinol], the pIC50 ([1]; IC50, competition, 70 nM EGFP‐KRIT1 FERM domain, 150 nM HEG1 on the beads) was about 5.00 and the aqueous solubility [7] was “poor solubility”.

With `O=c1cc(N2CCOCC2)oc2c(-c3ccccc3)cccc12` [LY294002] the “effect on Akt phosphorylation induced by HKi2” value (hCMEC/D3 cells [3]) was “prevented an increase in Akt signaling”.

With `NC1(c2ccc(-c3nc4ccn5c(=O)[nH]nc5c4cc3-c3ccccc3)cc2)CCC1` [MK‐2206] the “effect on Akt phosphorylation induced by HKi2” value (hCMEC/D3 cells [3]) was “prevent the increase in Akt phosphorylation”.
